From ChEMBL document CHEMBL1250469, “Design, synthesis, and biological evaluation of ketoprofen analogs as potent cyclooxygenase-2 inhibitors” (Bioorg Med Chem, 2010) come the findings set out here.

The species entered for this experiment is Ovis aries. Nature of the experiment: Selectivity index, ratio of IC50 for sheep COX1 to IC50 for COX2. The procedure, abridged: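 Ratio of IC50 for COX-1 to IC50 for COX-2. Both come from the ovine chemiluminescent COX assay, with arachidonic acid as substrate and a naphthalene hydrazide luminescence read-out. Each IC50 is the mean of two determinations.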

Consider `CS(=O)(=O)c1ccc(-c2cc(C(=O)O)c3cccc(C(=O)c4ccccc4)c3n2)cc1`, for which the Ratio IC50 amounted to 231. Take `CS(=O)(=O)c1ccc(-c2cc(C(=O)O)c3cc(C(=O)c4ccccc4)ccc3n2)cc1`: the Ratio IC50 was found to be 317. As for `[N-]=[N+]=Nc1ccc(-c2cc(C(=O)O)c3cc(C(=O)c4ccccc4)ccc3n2)cc1`, the Ratio IC50 was > 1300. Take `[N-]=[N+]=Nc1ccc(-c2cc(C(=O)O)c3cccc(C(=O)c4ccccc4)c3n2)cc1`: the Ratio IC50 stood at 1150. Consider `CC(=O)Nc1ccc(-c2cc(C(=O)O)c3cccc(C(=O)c4ccccc4)c3n2)cc1`, for which the Ratio IC50 turned out to be 115. On to `CC(=O)Nc1ccc(-c2cc(C(=O)O)c3cc(C(=O)c4ccccc4)ccc3n2)cc1`, for which the Ratio IC50 turned out to be 256.
